Results: ChEMBL document CHEMBL4364272, “Discovery of a Lead Triphenylethanamine Cholesterol Ester Transfer Protein (CETP) Inhibitor” (ACS Med Chem Lett, 2019)
Active and inactive are the calls of the source. The calls are words filed in the database; no cut-off is given here.

What was measured:
[1] = Volume of distribution at steady state in Sprague-Dawley rat at 1 mg/kg, iv or 10 mg/kg, po administered via gavage measured upto 24 hrs by LC-MS/MS; type: ADME, organism-based; conditions: in vivo, read-out: Vdss
How it was run: (§1)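 Single IV and oral doses: rat 1 mg/kg IV and 10 mg/kg PO; mouse 5 mg/kg IV and 10 mg/kg PO; monkey 1 mg/kg IV and 5 mg/kg PO. IV vehicle was 10% Cremophor/10% EtOH/80% H2O for rodents and 70% PEG-400/10% EtOH/20% H2O for monkey. Oral vehicle was 15% Miglyol 812/30% Capmul MCM/15% Triacetin/40% Cremophor RH40, or the Cremophor vehicle for rat. Vss, Cl, t1/2 and %F were derived.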

CYP11B2 = experiment: Effect on CYP11B2 gene expression in human NCI-H295R cells at 10 uM measured after 24 hrs relative to control; type: ADME, cell-based; conditions: read-out: FC
How it was run: (§2)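 H295R cells were incubated for 24 h with test agent at 10 μM or angiotensin-II at 0.1 μM. CYP11B1 and CYP11B2 mRNA levels were measured and expressed as fold of control.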

[2] = target: T1, Cholesteryl ester transfer protein (Homo sapiens) (UniProt P11597); experiment: Potency index, ratio of torcetrapib IC50 to test compound IC50 for inhibition of CETP in human whole plasma; type: cell-free
T1 sequence (whole entry): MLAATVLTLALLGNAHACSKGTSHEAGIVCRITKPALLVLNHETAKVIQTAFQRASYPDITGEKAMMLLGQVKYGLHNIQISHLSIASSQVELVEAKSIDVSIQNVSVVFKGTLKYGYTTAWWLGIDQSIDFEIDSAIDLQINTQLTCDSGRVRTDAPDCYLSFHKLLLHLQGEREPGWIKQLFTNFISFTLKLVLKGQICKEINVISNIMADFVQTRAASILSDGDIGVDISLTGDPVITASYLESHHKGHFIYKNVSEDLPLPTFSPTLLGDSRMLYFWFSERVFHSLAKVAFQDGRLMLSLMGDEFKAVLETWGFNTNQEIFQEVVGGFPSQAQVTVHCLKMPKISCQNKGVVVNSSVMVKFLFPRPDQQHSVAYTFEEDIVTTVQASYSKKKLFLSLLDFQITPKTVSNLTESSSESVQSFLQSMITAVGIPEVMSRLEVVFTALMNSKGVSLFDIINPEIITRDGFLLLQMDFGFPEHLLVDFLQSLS

[3] = Oral bioavailability in Balb/c mouse at 10 mg/kg measured upto 24 hrs by LC-MS/MS; type: ADME, organism-based; conditions: in vivo; how it was run: as §1
[4] = Stability in human liver microsomes assessed as parent compound remaining at 50 uM preincubated for 5 to 7 mins followed by NADPH addition and measured 10 mins post-dose by LC-MS/MS; type: ADME, Microsome; conditions: read-out: Stability
[5] = Stability in mouse liver microsomes assessed as parent compound remaining at 50 uM preincubated for 5 to 7 mins followed by NADPH addition and measured 10 mins post-dose by LC-MS/MS; type: ADME, Microsome; conditions: read-out: Stability
[6] = Half life in Sprague-Dawley rat at 1 mg/kg, iv or 10 mg/kg, po administered via gavage measured upto 24 hrs by LC-MS/MS; type: ADME, organism-based; conditions: in vivo; how it was run: as §1
Hamster = experiment: In vivo inhibition of CETP in hamster assessed as increase in HDL cholesterol at 10 mg/kg, po qd administered for 7 days measured 6 hrs post-dose on every other day by FPLC analysis relative to control; type: functional; conditions: Cricetinae
How it was run: (§3)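 Hamsters received 10 mg/kg. Plasma cholesterol profiles were resolved by FPLC to give HDL cholesterol change, and plasma exposure was measured.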

[7] = Cmax in telemetered rat at 2.5 mg/kg administered as iv infusion for 5 mins followed by 7.5 mg/kg, iv infusion for 55 mins; type: ADME, organism-based; design: dose 2.5 mg/kg, route intravenous; conditions: in vivo
How it was run: (§4)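 Rats were telemetered and given a total of 10 mg/kg IV: 2.5 mg/kg infused over 5 min, then 7.5 mg/kg infused over 55 min (n = 7). Mean, systolic and diastolic BP, heart rate and locomotor activity were monitored, and the observed Cmax was recorded.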

[8] = Clearance in cynomolgus monkey at 1 mg/kg, iv or 5 mg/kg, po administered via gavage measured upto 24 hrs by LC-MS/MS; type: ADME, organism-based, Macaca fascicularis; conditions: in vivo; how it was run: as §1
[9] = Cardiac toxicity in telemetered rat assessed as change in heart rate at 2.5 mg/kg administered as iv infusion for 5 mins followed by 7.5 mg/kg, iv infusion for 55 mins; type: organism-based; conditions: in vivo; how it was run: as §4
[10] = Cardiac toxicity in telemetered rat assessed as change in diastolic blood pressure at 2.5 mg/kg administered as iv infusion for 5 mins followed by 7.5 mg/kg, iv infusion for 55 mins; type: organism-based; conditions: in vivo; how it was run: as §4
[11] = Half life in cynomolgus monkey at 1 mg/kg, iv or 5 mg/kg, po administered via gavage measured upto 24 hrs by LC-MS/MS; type: ADME, organism-based, Macaca fascicularis; conditions: in vivo; how it was run: as §1
[12] = target: Voltage-gated inwardly rectifying potassium channel KCNH2 (Homo sapiens, UniProt Q12809); experiment: Inhibition of human ERG expressed in HEK293 cells by flux assay
Sequence of Voltage-gated inwardly rectifying potassium channel KCNH2 (Q12809 whole entry): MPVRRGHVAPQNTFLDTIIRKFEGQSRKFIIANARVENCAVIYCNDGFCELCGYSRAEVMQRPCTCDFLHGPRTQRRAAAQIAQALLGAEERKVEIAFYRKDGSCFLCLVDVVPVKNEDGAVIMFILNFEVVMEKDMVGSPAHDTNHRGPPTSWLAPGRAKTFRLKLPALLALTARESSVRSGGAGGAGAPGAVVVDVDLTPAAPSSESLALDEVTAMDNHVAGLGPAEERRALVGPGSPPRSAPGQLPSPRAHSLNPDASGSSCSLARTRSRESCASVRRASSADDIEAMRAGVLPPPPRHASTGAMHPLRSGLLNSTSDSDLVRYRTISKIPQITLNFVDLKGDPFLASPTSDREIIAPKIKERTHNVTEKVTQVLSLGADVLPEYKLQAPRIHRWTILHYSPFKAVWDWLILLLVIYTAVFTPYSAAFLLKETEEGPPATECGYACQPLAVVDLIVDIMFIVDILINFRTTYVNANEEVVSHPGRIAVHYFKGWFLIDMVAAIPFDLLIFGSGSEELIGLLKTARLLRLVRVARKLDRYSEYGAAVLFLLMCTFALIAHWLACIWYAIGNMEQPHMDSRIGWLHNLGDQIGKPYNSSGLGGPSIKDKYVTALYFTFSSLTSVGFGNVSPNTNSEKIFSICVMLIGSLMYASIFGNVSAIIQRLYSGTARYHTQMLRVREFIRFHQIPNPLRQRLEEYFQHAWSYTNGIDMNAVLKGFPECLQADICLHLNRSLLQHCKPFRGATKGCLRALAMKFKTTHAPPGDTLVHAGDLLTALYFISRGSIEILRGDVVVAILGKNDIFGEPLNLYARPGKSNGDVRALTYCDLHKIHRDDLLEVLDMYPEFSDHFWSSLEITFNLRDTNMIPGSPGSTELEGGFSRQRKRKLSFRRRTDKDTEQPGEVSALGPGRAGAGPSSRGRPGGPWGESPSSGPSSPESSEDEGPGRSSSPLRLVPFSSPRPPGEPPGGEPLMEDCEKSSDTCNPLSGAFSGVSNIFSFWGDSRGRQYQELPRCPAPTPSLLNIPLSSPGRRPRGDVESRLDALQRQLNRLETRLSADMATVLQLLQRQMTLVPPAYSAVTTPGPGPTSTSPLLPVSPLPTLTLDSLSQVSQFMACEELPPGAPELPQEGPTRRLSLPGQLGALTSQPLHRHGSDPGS

[13] = Half life in Balb/c mouse at 5 mg/kg, iv or 10 mg/kg, po administered via gavage measured upto 24 hrs by LC-MS/MS; type: ADME, organism-based; conditions: in vivo; how it was run: as §1
[14] = target: T2, Cholesteryl ester transfer protein (Homo sapiens, UniProt P11597); experiment: Inhibition of human recombinant CETP assessed as reduction in [3H]CE/HDL transfer incubated for 4 hrs by scintillation proximity assay
T2 sequence (P11597 whole entry): T1 sequence (whole entry)
How it was run: (§5)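 CETP activity was measured by scintillation proximity assay and by human whole plasma assay. Each was run in duplicate at six concentrations, and the mean values were used to calculate IC50.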

CYP11B1 = experiment: Effect on CYP11B1 gene expression in human NCI-H295R cells at 10 uM measured after 24 hrs relative to control; type: ADME, cell-based; conditions: read-out: FC; how it was run: as §2
[15] = Oral bioavailability in cynomolgus monkey at 5 mg/kg administered via gavage measured upto 24 hrs by LC-MS/MS; type: ADME, organism-based, Macaca fascicularis; conditions: in vivo; how it was run: as §1
Mus musculus = experiment: In vivo inhibition of CETP in hCETP/apoB-100 dual transgenic mouse assessed as reduction in [3H]-CE transfer at 0.5 mg/kg, po administered via gavage measured after 2 to 8 hrs by radioactivity based assay; type: functional, organism-based
[16] = Clearance in Balb/c mouse at 5 mg/kg, iv or 10 mg/kg, po administered via gavage measured upto 24 hrs by LC-MS/MS; type: ADME, organism-based; conditions: in vivo; how it was run: as §1
[17] = Volume of distribution at steady state in cynomolgus monkey at 1 mg/kg, iv or 5 mg/kg, po administered via gavage measured upto 24 hrs by LC-MS/MS; type: ADME, organism-based, Macaca fascicularis; conditions: in vivo, read-out: Vdss; how it was run: as §1
[18] = target: T2, Cholesteryl ester transfer protein; experiment: Inhibition of CETP in human whole plasma assessed as reduction in [3H]-CE/HDL transfer incubated for 2.5 hrs by topcount scintillation counting assay; type: cell-free; how it was run: as §5
[19] = Toxicity in telemetered rat assessed as effect on locomotor activity at 2.5 mg/kg administered as iv infusion for 5 mins followed by 7.5 mg/kg, iv infusion for 55 mins; type: organism-based; conditions: in vivo; how it was run: as §4
[20] = Plasma concentration in hamster at 10 mg/kg, po qd administered for 7 days; type: ADME, organism-based; conditions: cricetinae; how it was run: as §3
[21] = Oral bioavailability in Sprague-Dawley rat at 10 mg/kg administered via gavage measured upto 24 hrs by LC-MS/MS; type: ADME, organism-based; conditions: in vivo; how it was run: as §1
[22] = Clearance in Sprague-Dawley rat at 1 mg/kg, iv or 10 mg/kg, po administered via gavage measured upto 24 hrs by LC-MS/MS; type: ADME, organism-based; conditions: in vivo; how it was run: as §1
[23] = Cardiac toxicity in telemetered rat assessed as change in systolic blood pressure at 2.5 mg/kg administered as iv infusion for 5 mins followed by 7.5 mg/kg, iv infusion for 55 mins; type: organism-based; conditions: in vivo; how it was run: as §4
[24] = Volume of distribution at steady state in Balb/c mouse at 5 mg/kg, iv or 10 mg/kg, po administered via gavage measured upto 24 hrs by LC-MS/MS; type: ADME, organism-based; conditions: in vivo, read-out: Vdss; how it was run: as §1

Vd [1]: 1.5 L/kg | fold induction at 24 h, 10 µM (CYP11B2): 0.9 to 2.1 | Ratio IC50 [2]: 2 | bioavailability [3]: 18% | remaining at 10 min, 50 µM [4]: 100% | remaining at 10 min, 50 µM [5]: 100% | half-life [6]: 25 h | clearance [8]: 0.7 mL/min/kg | half-life [11]: 69 h | half-life [13]: 5 h | IC50 [14]: 2 nM | fold induction at 24 h, 10 µM (CYP11B1): 1.3 | bioavailability [15]: 27% | clearance [16]: 1.9 mL/min/kg | Vd [17]: 3.7 L/kg | IC50 [18]: 62 nM | concentration at 168 h [20]: 0.9 µM | bioavailability [21]: 39% | clearance [22]: 2.9 mL/min/kg | Vd [24]: 0.4 L/kg
Compound: NC(C(=O)N[C@@](Cc1ccccc1)(c1cc(F)cc(OC(F)(F)C(F)F)c1)c1ccc(F)c(OC2CC2)c1)C(O)(C(F)(F)F)C(F)(F)F (stereo partly drawn)
inhibition in vivo at 10 mg/kg (Hamster): 32% | Cmax [7]: 23.5 µM | Activity [9]: Non-Toxic | Activity [10]: Non-Toxic | IC50 [12]: > 80000 nM | inhibition (Mus musculus): Active | Activity [19]: Non-Toxic | Activity [23]: Non-Toxic
